Common to all, as to assay type: functional
One experiment relates to Bacillus subtilis. Kind of experiment: Minimum inhibitory concentration (MIC) required to inhibit the growth of Bacillus subtilis PCI 219 by using nutrient agar as growth medium.
In experiment [1] the test system is Escherichia coli. Kind of experiment: Minimum inhibitory concentration (MIC) required to inhibit the growth of Escherichia coli NIHJ using nutrient agar as growth medium.
The test system of experiment [2] is Escherichia coli. Kind of experiment: Inhibition of 10,11,12,13-[3H]tetrahydroleucomycin A3 binding to Escherichia coli Ribosome. The note with it: read-out: ID50. The essentials:
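Competition binding of [3H]tetrahydroleucomycin A3 to E. coli ribosomes. ID50 is the concentration of test agent giving 50% inhibition of radioligand binding.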

In a further experiment the test system is Klebsiella pneumoniae. Kind of experiment: Minimum inhibitory concentration (MIC) required to inhibit the growth of Klebsiella pneumoniae PCI 602 using nutrient agar as growth medium.
A further experiment concerns Micrococcus luteus. The experiment can be described thus: Minimum inhibitory concentration (MIC) required to inhibit the growth of Sarcina lutea PCI 1001 by using nutrient agar as growth medium.
For another experiment, the system named is Staphylococcus aureus. Kind of experiment: Minimum inhibitory concentration (MIC) required to inhibit the growth of Staphylococcus aureus FDA 209P by using nutrient agar as growth medium.

Our source for the MIC and IC50 values is ChEMBL document CHEMBL1122153, “Novel dimeric derivatives of leucomycins and tylosin, sixteen-membered macrolides” (1982).

Values after ≈ are worked out from the molar mass of the structure shown.

What is called MIC is the least concentration at which growth counts as inhibited. Higher therefore signals a need for much substance. Consider `CO[C@@H]1[C@@H](OC2OC(C)C(OC3CC(C)(O)C(OC(=O)CC(C)C)C(C)O3)C(N(C)C)C2O)[C@@H](CCNCC[C@@H]2C[C@H](C)[C@H](O)/C=C/C=C/C[C@H](C)OC(=O)C[C@H](OC(C)=O)[C@@H](OC)[C@@H]2OC2OC(C)C(OC3CC(C)(O)C(OC(=O)CC(C)C)C(C)O3)C(N(C)C)C2O)C[C@@H](C)[C@@H](O)/C=C/C=C/C[C@@H](C)OC(=O)C[C@H]1OC(C)=O` (some centres undefined), for which the MIC against Bacillus subtilis is 6.25 µg/mL (≈ 3.81 µM); in the experiment with Escherichia coli [1], > 100 µg/mL; against Klebsiella pneumoniae it was > 100 µg/mL; with Micrococcus luteus, 25 µg/mL (≈ 15.2 µM); against Staphylococcus aureus it was 100 µg/mL (≈ 60.9 µM). For the same compound, the IC50 in the experiment with Escherichia coli [2] stood at 0.1 µg/mL (≈ 0.0609 µM).

As to `CC[C@H]1C[C@@H](C)[C@@H](O)/C=C/C=C/C[C@@H](C)OC(=O)C[C@@H](OC(C)=O)[C@H](OC)[C@H]1OC1OC(C)C(OC2CC(C)(O)C(OC(=O)CC(C)C)C(C)O2)C(N(C)C)C1O` (some centres undefined), the minimum inhibitory concentration (MIC) is 6.25 µg/mL (≈ 7.68 µM) in the experiment on Bacillus subtilis; > 100 µg/mL with Escherichia coli [1]; > 100 µg/mL in the experiment with Klebsiella pneumoniae; 1.56 µg/mL (≈ 1.92 µM) with Micrococcus luteus; 6.25 µg/mL (≈ 7.68 µM) against Staphylococcus aureus.

As for `CCCC(=O)OC1C(C)OC(OC2C(C)OC(O[C@@H]3[C@H](CCNCC[C@H]4C[C@@H](C)[C@@H](O)/C=C/C=C/C[C@@H](C)OC(=O)C[C@@H](O)[C@H](OC)[C@H]4OC4OC(C)C(OC5CC(C)(O)C(OC(=O)CCC)C(C)O5)C(N(C)C)C4O)C[C@H](C)[C@H](O)/C=C/C=C/C[C@H](C)OC(=O)C[C@H](O)[C@H]3OC)C(O)C2N(C)C)CC1(C)O` (some centres undefined), the MIC against Bacillus subtilis was 12.5 µg/mL (≈ 8.18 µM); against Escherichia coli [1], > 100 µg/mL; with Klebsiella pneumoniae it was > 100 µg/mL; in the experiment on Micrococcus luteus, 12.5 µg/mL (≈ 8.18 µM); against Staphylococcus aureus, 50 µg/mL (≈ 32.7 µM). In addition, in the experiment with Escherichia coli [2], the IC50 was determined as 0.02 µg/mL (≈ 0.0131 µM).

Regarding `CC[C@@H]1OC(=O)C[C@H](O)[C@@H](C)[C@H](OC2OC(C)C(O)C(N(C)C)C2O)[C@H](CCNCC[C@H]2C[C@@H](C)C(=O)/C=C/C(C)=C/C(COC3OC(C)C(O)C(OC)C3OC)[C@@H](CC)OC(=O)C[C@@H](O)[C@H](C)[C@H]2OC2OC(C)C(O)C(N(C)C)C2O)C[C@H](C)C(=O)/C=C/C(C)=C/C1COC1OC(C)C(O)C(OC)C1OC` (some centres undefined), the MIC was determined as 25 µg/mL (≈ 16.4 µM) in the experiment with Bacillus subtilis; 50 µg/mL (≈ 32.7 µM) with Escherichia coli [1]; 100 µg/mL (≈ 65.4 µM) in the experiment with Klebsiella pneumoniae; 0.78 µg/mL (≈ 0.51 µM) against Micrococcus luteus; 3.12 µg/mL (≈ 2.04 µM) against Staphylococcus aureus.

As for `CCCC(=O)OC1C(C)OC(OC2C(C)OC(O[C@H]3[C@@H](CCN)C[C@@H](C)[C@@H](O)/C=C/C=C/C[C@@H](C)OC(=O)C[C@@H](O)[C@@H]3OC)C(O)C2N(C)C)CC1(C)O` (some centres undefined), the minimal inhibitory concentration (MIC) in the experiment on Bacillus subtilis was > 100 µg/mL; against Escherichia coli [1], > 100 µg/mL; against Klebsiella pneumoniae it was > 100 µg/mL; in the experiment with Micrococcus luteus it was 25 µg/mL (≈ 32.3 µM); in the experiment with Staphylococcus aureus, > 100 µg/mL.

Take `CC[C@H]1OC(=O)C[C@@H](O)[C@H](C)[C@@H](O[C@@H]2O[C@H](C)[C@@H](O[C@H]3C[C@@](C)(O)[C@@H](O)[C@H](C)O3)[C@H](N(C)C)[C@H]2O)[C@@H](CC=O)C[C@@H](C)C(=O)/C=C/C(C)=C/[C@@H]1CO[C@@H]1O[C@H](C)[C@@H](O)[C@@H](OC)[C@H]1OC` [TYLOSIN]: the MIC is 0.78 µg/mL (≈ 0.851 µM) against Bacillus subtilis; 50 µg/mL (≈ 54.6 µM) in the experiment with Escherichia coli [1]; 100 µg/mL (≈ 109 µM) with Klebsiella pneumoniae; < 0.1 µg/mL against Micrococcus luteus; 0.78 µg/mL (≈ 0.851 µM) in the experiment on Staphylococcus aureus. The IC50 in the experiment on Escherichia coli [2] was found to be 0.0004 µg/mL (≈ 0.000437 µM).

On to `CO[C@@H]1[C@@H](OC2OC(C)C(OC3CC(C)(O)C(OC(=O)CC(C)C)C(C)O3)C(N(C)C)C2O)[C@@H](CCN)C[C@@H](C)[C@@H](O)/C=C/C=C/C[C@@H](C)OC(=O)C[C@H]1OC(C)=O` (some centres undefined), for which the MIC against Bacillus subtilis is 50 µg/mL (≈ 60.3 µM); in the experiment on Escherichia coli [1], > 100 µg/mL; with Klebsiella pneumoniae it was > 100 µg/mL; in the experiment on Micrococcus luteus, > 100 µg/mL; against Staphylococcus aureus, > 100 µg/mL.

As for `CO[C@@H]1[C@@H](OC2OC(C)C(OC3CC(C)(O)C(OC(=O)CC(C)C)C(C)O3)C(N(C)C)C2O)[C@@H](CC=O)C[C@@H](C)[C@@H](O)/C=C/C=C/C[C@@H](C)OC(=O)C[C@H]1OC(C)=O` (some centres undefined), the MIC is 0.4 µg/mL (≈ 0.483 µM) in the experiment on Bacillus subtilis; 50 µg/mL (≈ 60.4 µM) against Escherichia coli [1]; 50 µg/mL (≈ 60.4 µM) against Klebsiella pneumoniae; < 0.1 µg/mL in the experiment on Micrococcus luteus; 0.4 µg/mL (≈ 0.483 µM) in the experiment with Staphylococcus aureus.

For `CCCC(=O)OC1C(C)OC(OC2C(C)OC(O[C@H]3[C@@H](CC=O)C[C@@H](C)[C@@H](O)/C=C/C=C/C[C@@H](C)OC(=O)C[C@@H](O)[C@@H]3OC)C(O)C2N(C)C)CC1(C)O` (some centres undefined), the MIC is 0.2 µg/mL (≈ 0.259 µM) with Bacillus subtilis; 25 µg/mL (≈ 32.4 µM) against Escherichia coli [1]; 25 µg/mL (≈ 32.4 µM) in the experiment on Klebsiella pneumoniae; < 0.1 µg/mL in the experiment on Micrococcus luteus; < 0.1 µg/mL with Staphylococcus aureus. The IC50 in the experiment with Escherichia coli [2] is 0.0012 µg/mL (≈ 0.00155 µM).

`CC[C@H]1OC(=O)C[C@@H](O)[C@H](C)[C@@H](OC2OC(C)C(OC3CC(C)(O)C(O)C(C)O3)C(N(C)C)C2O)[C@@H](CCN)C[C@@H](C)C(=O)/C=C/C(C)=C/C1COC1OC(C)C(O)C(OC)C1OC` (some centres undefined): the MIC with Bacillus subtilis is 25 µg/mL (≈ 27.3 µM); against Escherichia coli [1], > 100 µg/mL; against Klebsiella pneumoniae, > 100 µg/mL; against Micrococcus luteus, 6.25 µg/mL (≈ 6.81 µM); with Staphylococcus aureus, 50 µg/mL (≈ 54.5 µM).
